The values that follow come from ChEMBL document CHEMBL1143667, “Synthesis and pharmacological evaluation of 6,7-indolo/thiazolo-morphinans--further SAR of levorphanol” (J Med Chem, 2007).

Activity calls are given as the source filed them. No cut-off for these calls is given here.

For test [1], the target named is T1, Mu-type opioid receptor (Homo sapiens, UniProt P35372). Put plainly: Agonist activity at human mu opioid receptor expressed in CHO membrane assessed as stimulation of [35S]GTPgammaS binding. The class given is functional, cell membranes. The essentials: (§1)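 Membranes from CHO cells stably expressing human κ (15 µg protein/tube) or µ (7.5 µg/tube) receptor; 12 agonist concentrations, 60 min at 30 °C in Tris-HCl/MgCl2/NaCl/EGTA buffer pH 7.4 with 3 µM GDP and [35S]GTPγS (0.8 nM). Nonspecific binding with 10 µM unlabeled GTPγS; filtration, scintillation counting. Stimulation as % over basal; at least three experiments in triplicate.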
T1 sequence (P35372 whole entry): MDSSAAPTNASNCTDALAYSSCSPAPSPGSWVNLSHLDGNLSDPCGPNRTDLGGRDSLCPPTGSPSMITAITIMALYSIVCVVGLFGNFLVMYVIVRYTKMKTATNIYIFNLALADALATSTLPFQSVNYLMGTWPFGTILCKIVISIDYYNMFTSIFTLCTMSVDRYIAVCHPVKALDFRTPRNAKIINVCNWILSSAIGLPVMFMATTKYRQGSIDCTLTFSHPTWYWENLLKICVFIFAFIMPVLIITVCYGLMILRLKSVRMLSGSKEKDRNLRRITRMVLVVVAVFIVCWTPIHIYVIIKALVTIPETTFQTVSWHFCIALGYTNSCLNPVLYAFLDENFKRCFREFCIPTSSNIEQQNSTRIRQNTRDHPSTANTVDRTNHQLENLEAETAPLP

Test [2] concerns the target T2, Kappa-type opioid receptor (Homo sapiens, UniProt P41145). The test is described as follows: Displacement of [3H]U-69593 from human kappa opioid receptor expressed in CHO membrane. The class given is cell membranes. The essentials: (§2)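 CHO membranes (0.5 mg protein/sample) incubated 60 min at 25 °C with [3H]DAMGO (µ) or [3H]U69,593 (κ) and 12 compound concentrations in 1 mL 50 mM Tris-HCl, pH 7.5. Nonspecific binding with 10 µM naloxone. Mean ± SEM of three experiments in triplicate.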

Test [3] deals with T3, Delta-type opioid receptor (Homo sapiens, UniProt P41143). The test is described as follows: Displacement of [3H]naltrindole from human delta opioid receptor expressed in CHO membrane. The class given is cell membranes. The essentials:
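CHO membranes (0.5 mg protein/sample) incubated at 25 °C with δ-specific radioligand and 12 compound concentrations in 1 mL 50 mM Tris-HCl, pH 7.5; nonspecific binding with 10 µM naloxone. Three experiments in triplicate.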

Test [4] has as its target T2, Kappa-type opioid receptor. The test is described as follows: Agonist activity at human kappa opioid receptor expressed in CHO membrane assessed as stimulation of [35S]GTP-gamma-S binding. In kind it is functional, cell membranes. The essentials:
as §1

Test [5] addresses T1, Mu-type opioid receptor. The test is described as follows: Antagonist activity at human mu opioid receptor expressed in CHO membrane assessed as inhibition of DAMGO-induced [35S]GTP-gamma-S binding. The class given is functional, cell membranes. The method in brief: (§3)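 Antagonism measured in CHO membranes expressing κ receptor with 100 nM U50,488, or µ receptor with 200 nM DAMGO, plus test compound and 0.8 nM [35S]GTPγS, 3 µM GDP. Filtration and scintillation readout; IC50 and Imax from three experiments in triplicate.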

Test [6] concerns the target T1, Mu-type opioid receptor. Put plainly: Displacement of [3H]DAMGO from human mu opioid receptor expressed in CHO membrane. In kind it is cell membranes. The method in brief:
as §2

The target of test [7] is T2, Kappa-type opioid receptor. Put plainly: Antagonist activity at human kappa opioid receptor expressed in CHO membrane assessed as inhibition of U50488-induced [35S]GTP-gamma-S binding. The class given is functional, cell membranes. The essentials: as §3
The target of test [8] is Opioid receptors; delta & kappa (Homo sapiens) (UniProt P41145+P41143). The test is described as follows: Selectivity for human kappa opioid receptor over human delta opioid receptor. In kind it is protein assay.
Opioid receptors; delta & kappa (Homo sapiens), sequence (P41143 whole entry, looked up): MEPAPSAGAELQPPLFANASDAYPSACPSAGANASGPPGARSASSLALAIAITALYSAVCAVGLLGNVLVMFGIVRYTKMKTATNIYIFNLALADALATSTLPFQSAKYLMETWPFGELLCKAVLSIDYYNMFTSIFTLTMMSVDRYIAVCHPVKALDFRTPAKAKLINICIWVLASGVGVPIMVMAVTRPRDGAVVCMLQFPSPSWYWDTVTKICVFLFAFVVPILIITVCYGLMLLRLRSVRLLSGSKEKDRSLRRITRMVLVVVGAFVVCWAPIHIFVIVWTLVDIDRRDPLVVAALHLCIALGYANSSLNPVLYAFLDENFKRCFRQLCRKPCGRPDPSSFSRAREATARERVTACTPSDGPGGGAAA
Opioid receptors; delta & kappa (Homo sapiens), sequence (P41145 whole entry, looked up): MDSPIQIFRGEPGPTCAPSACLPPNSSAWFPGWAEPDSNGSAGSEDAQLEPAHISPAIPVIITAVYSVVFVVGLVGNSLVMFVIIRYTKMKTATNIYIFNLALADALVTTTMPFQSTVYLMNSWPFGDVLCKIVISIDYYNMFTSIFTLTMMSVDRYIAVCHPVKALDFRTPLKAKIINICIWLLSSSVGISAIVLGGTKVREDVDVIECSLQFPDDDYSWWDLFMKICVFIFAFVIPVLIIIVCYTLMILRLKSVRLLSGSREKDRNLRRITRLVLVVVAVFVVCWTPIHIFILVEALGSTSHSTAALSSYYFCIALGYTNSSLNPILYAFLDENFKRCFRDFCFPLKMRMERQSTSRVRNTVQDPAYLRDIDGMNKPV
The target in test [9] is T3, Delta-type opioid receptor. The test is described as follows: Agonist activity at human delta opioid receptor expressed in CHO membrane assessed as stimulation of [35S]GTP-gamma-S binding. The class given is functional, cell membranes.
The target of test [10] is Opioid receptors; mu & kappa (Homo sapiens) (UniProt P41145+P35372). Put plainly: Selectivity for human kappa opioid receptor over human mu opioid receptor. The class given is protein assay.
Opioid receptors; mu & kappa (Homo sapiens), sequence (P35372 whole entry, looked up): as the sequence (P35372 whole entry) above
Opioid receptors; mu & kappa (Homo sapiens), sequence (P41145 whole entry, looked up): as the sequence (P41145 whole entry, looked up) above
Test [11] has as its target T3, Delta-type opioid receptor. Put plainly: Antagonist activity at human delta opioid receptor expressed in CHO membrane assessed as inhibition of SNC80-induced [35S]GTPgammaS binding. In kind it is functional, cell membranes.

T2 sequence (P41145 whole entry): as the sequence (P41145 whole entry, looked up) above
T3 sequence (P41143 whole entry): as the sequence (P41143 whole entry, looked up) above

With `COc1ccc2c(c1)[C@]13CCN(CC4CC4)[C@H](C2)[C@@H]1Cc1c([nH]c2ccccc12)C3`, the EC50 at Mu-type opioid receptor [1] is 1.7 nM; in [4], 24 nM; in test [9] it was 1.5 nM. Moreover, the Emax at Mu-type opioid receptor [1] amounted to 72%; in [4], 68%; in test [9], 56%. Also, the values for the Ki (in test [2]; in test [3]; at Mu-type opioid receptor [6]) were 1.4 nM, 1.5 nM and 5.9 nM, respectively. Besides, the IC50 at Mu-type opioid receptor [5] stood at 440 nM. On Mu-type opioid receptor [5], the Imax was found to be 43%. Besides, the outcome in [7] and in test [11] was inactive. Further, the Ratio Ki in test [8] stood at 1; in [10], 4.
For the molecule `Oc1ccc2c(c1)[C@]13CCN(CC4CCC4)[C@H](C2)[C@@H]1Cc1c([nH]c2ccccc12)C3`, the EC50 is 110 nM at Mu-type opioid receptor [1], 190 nM in test [4] and 0.8 nM in test [9]. Further, the figures for the Emax (at Mu-type opioid receptor [1]; in test [4]; in test [9]) were 68%, 87% and 37%, respectively. Besides, the Ki is 1 nM in test [2], 0.17 nM in test [3] and 3.9 nM on Mu-type opioid receptor [6]. Moreover, the Imax on Mu-type opioid receptor [5] was found to be 23%; in test [11], 55%. Moreover, in test [7], the result was inactive. Moreover, the Ratio Ki came to 0.2 in [8] and 4 in test [10]. Further, the IC50 in test [11] worked out at 0.6 nM.
For the molecule `Nc1nc2c(s1)C[C@H]1[C@H]3Cc4ccc(O)cc4[C@@]1(CCN3CC1CC1)C2`, the Ki in [2] turned out to be 0.07 nM; in test [3], 0.23 nM. Besides, the EC50 in test [4] came to 0.34 nM; in [9], 0.17 nM. For the same molecule, the Emax stood at 37% in test [4] and 49% in test [9]. For the same molecule, the outcome in test [7] and in test [11] was inactive.
With `COc1ccc2c(c1)[C@]13CCN(CC4CCC4)[C@H](C2)[C@@H]1Cc1c([nH]c2ccccc12)C3`, the Ki in test [2] stood at 89 nM; in test [3], 8.7 nM; on Mu-type opioid receptor [6], 330 nM. Besides, the Ratio Ki was determined as 0.1 in test [8] and 4 in [10]. For the same molecule, the concentration for a half-maximal effect (EC50) in test [9] was found to be 23 nM. Besides, in test [9], the Emax stood at 54%. Besides, in [11], the result was inactive.
Consider `CN1CC[C@]23Cc4[nH]c5ccccc5c4C[C@H]2[C@H]1Cc1ccc(O)cc13`, for which the Ki stood at 14 nM in test [2], 0.35 nM in test [3] and 22 nM at Mu-type opioid receptor [6]. For the same molecule, the Ratio Ki in test [8] worked out at 0.03; in test [10], 1.6. Moreover, in [9], the EC50 was 0.47 nM. Further, the Emax in [9] came to 23%. For the same molecule, in [11], the IC50 is 1.5 nM. Further, the Imax in [11] stood at 45%.
As for `Nc1nc2c(s1)C[C@H]1[C@H]3Cc4ccc(O)cc4[C@@]1(CCN3CC1CCC1)C2`, the EC50 at Mu-type opioid receptor [1] was determined as 2.6 nM; in test [4], 2.6 nM; in [9], 2.5 nM. Besides, the maximal response (Emax) on Mu-type opioid receptor [1] came to 33%; in [4] it was 40%; in [9] it was 51%. The Ki turned out to be 0.14 nM in test [2], 1.1 nM in test [3] and 0.37 nM at Mu-type opioid receptor [6]. In addition, the results for the concentration for half-maximal inhibition (IC50) (at Mu-type opioid receptor [5]; in test [7]) were 26 nM and 93 nM, respectively. Also, the figures for the Imax (on Mu-type opioid receptor [5]; in test [7]) were 68% and 44%, respectively. For the same molecule, the Ratio Ki is 8 in test [8] and 3 in test [10]. Moreover, in test [11], the outcome was inactive.
Consider `CN1CC[C@]23Cc4nc(N)sc4C[C@H]2[C@H]1Cc1ccc(O)cc13`, for which the values for the EC50 (at Mu-type opioid receptor [1]; in test [4]; in [9]) were 140 nM, 21 nM and 8.4 nM, respectively. The values for the Emax (on Mu-type opioid receptor [1]; in test [4]; in test [9]) were 42%, 44% and 67%, respectively. In addition, the inhibition constant (Ki) in [2] came to 2.2 nM; in [3] it was 4.2 nM; at Mu-type opioid receptor [6], 0.49 nM. In addition, the Imax at Mu-type opioid receptor [5] amounted to 45%. Further, the result in test [7] and in [11] was inactive. In addition, the Ratio Ki was found to be 2 in [8] and 0.2 in test [10].
In the case of `Oc1ccc2c(c1)[C@]13CCN(CC4CC4)[C@H](C2)[C@@H]1Cc1c([nH]c2ccccc12)C3`, the EC50 on Mu-type opioid receptor [1] was found to be 92 nM; in test [4], 61 nM; in test [9], 0.16 nM. The figures for the Emax (at Mu-type opioid receptor [1]; in test [4]; in [9]) were 47%, 67% and 22%, respectively. Also, the Ki in test [2] came to 0.64 nM; in [3], 0.19 nM; at Mu-type opioid receptor [6], 1.1 nM. In addition, the figures for the IC50 (at Mu-type opioid receptor [5]; in test [7]; in test [11]) were 12 nM, 17 nM and 1.2 nM, respectively. For the same molecule, the Imax on Mu-type opioid receptor [5] is 84%; in test [7], 49%; in test [11] it was 73%. For the same molecule, the Ratio Ki worked out at 0.3 in [8] and 2 in test [10].
As for `COc1ccc2c(c1)[C@]13CCN(C)[C@H](C2)[C@@H]1Cc1c([nH]c2ccccc12)C3`, the Ki in test [2] was determined as 390 nM; in test [3], 35 nM; on Mu-type opioid receptor [6], 340 nM. Besides, the Ratio Ki is 0.1 in test [8] and 0.9 in [10].
